Experimental data from ChEMBL document CHEMBL3352559, “Synthesis and pharmacological investigation of aralkyl diamine derivatives as potential triple reuptake inhibitors” (Eur J Med Chem, 2014).

Columns and labels:
[1] = molecular target: Prostaglandin E2 receptor EP4 subtype (Homo sapiens) (UniProt P35408); test: Displacement of [3H]PGE2 from human EP4 receptor at 10 uM relative to control
Method in brief: (§1)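 Outsourced CNS panel of 55 receptor binding assays run by Cerep. Compound tested at 10 μM, the default primary-binding concentration, with inhibition expressed relative to control. Inhibition above 50% taken as a significant effect.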

[2] = molecular target: Sodium-dependent dopamine transporter (Homo sapiens, UniProt Q01959); test: Displacement of [3H]BTCP from human DAT at 10 uM relative to control; method in brief: as §1
[3] = Drug uptake in Sprague-Dawley rat brain at 0.5 mg/kg ip after 0.50 hrs
[4] = molecular target: Muscarinic acetylcholine receptor M2 (Homo sapiens) (UniProt P08172); test: Displacement of [3H]AF-DX 384 from human muscarinic M2 receptor at 10 uM relative to control; method in brief: as §1
[5] = molecular target: Melatonin receptor type 1A (Homo sapiens) (UniProt P48039); test: Displacement of 2-[125I]iodomelatonin from human melatonin MT1 receptor at 10 uM relative to control; method in brief: as §1
[6] = molecular target: 5-hydroxytryptamine receptor 1B (Homo sapiens) (UniProt P28222); test: Displacement of [125I]CYP from human 5-HT1B receptor at 10 uM relative to control; method in brief: as §1
[7] = Drug uptake in Sprague-Dawley rat plasma at 0.5 mg/kg iv after 4 hrs; assay type: ADME, organism-based; design: dose 0.5 mg/kg, route intravenous
Method in brief: (§2)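 Male SD rats, fasted overnight until 6 h post-dose; single 0.5 mg/kg femoral-vein injection; blood drawn into heparin at 5, 15, 30 min, 1, 2 and 4 h; plasma stored at -40 °C; drug levels by LC/MS/MS; noncompartmental parameters.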

[8] = Mean residence time in Sprague-Dawley rat at 2 mg/kg, po; assay type: ADME, organism-based; design: dose 2 mg/kg, route oral; conditions: in vivo
[9] = molecular target: D(1A) dopamine receptor (Homo sapiens) (UniProt P21728); test: Displacement of [3H]SCH23390 from human dopamine D1 receptor at 10 uM relative to control; method in brief: as §1
[10] = Ratio of drug level in Sprague-Dawley rat brain to plasma at 0.5 mg/kg iv after 2 hrs; assay type: ADME, organism-based; design: dose 0.5 mg/kg, route intravenous; conditions: read-out: BPR
[11] = molecular target: Somatostatin receptor (Homo sapiens) (UniProt P35346+P30874+P31391+P30872+P32745); test: Displacement of [125ITyr11- somatostatin-14 from sst receptor (unknown origin) at 10 uM relative to control; assay type: protein assay; method in brief: as §1
[12] = molecular target: 5-hydroxytryptamine receptor 5A (Homo sapiens) (UniProt P47898); test: Displacement of [3H]LSD from human 5-HT5A receptor at 10 uM relative to control; method in brief: as §1
[13] = molecular target: 5-hydroxytryptamine receptor 2B (Homo sapiens) (UniProt P41595); test: Displacement of [125I] (+/-)DOI from human 5-HT2B receptor at 10 uM relative to control; method in brief: as §1
[14] = Acute toxicity in KM mouse assessed as survival at 750 mg/kg, po up to 14 days (reference value: 100%); assay type: organism-based; design: dose 750 mg/kg, route oral; conditions: in vivo
[15] = molecular target: Kappa-type opioid receptor (Homo sapiens) (UniProt P41145); test: Displacement of [3H]U69593 from human kappa opioid receptor at 10 uM relative to control
Method in brief: (§3)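 Outsourced CNS receptor panel (55 binding assays); compound tested at 10 μM in primary radioligand binding; specific binding inhibition expressed relative to control, with >50% inhibition taken as a significant effect.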

[16] = Acute toxicity in KM mouse assessed as survival at 300 mg/kg, po up to 14 days (reference value: 100%); assay type: organism-based; design: dose 300 mg/kg, route oral; conditions: in vivo
Homo sapiens = species on record: Homo sapiens; test: Inhibition of GABA-gated chloride channel (unknown origin) at 10 uM by [35S]TBPS binding assay relative to control; method in brief: as §3
Salmonella typhimurium [17] = test: Mutagenic activity in Salmonella typhimurium TA100 assessed as number of reversion mutation at 3 ug/plate; assay type: toxicity, organism-based; conditions: salmonella enterica subsp. enterica serovar typhimurium
Method in brief: (§4)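 Ames reversion test in Salmonella typhimurium TA98 and TA100, with and without rat liver S9 metabolic activation. Compound was dissolved in DMSO and added at 3–5000 μg/plate. Each dose, vehicle and positive control was plated in triplicate, and revertant colonies were counted.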

[18] = molecular target: Cholecystokinin receptor type A (Homo sapiens) (UniProt P32238); test: Displacement of [125I]CCK-8s from human CCKA at 10 uM relative to control; method in brief: as §1
[19] = molecular target: C-X-C chemokine receptor type 2 (Homo sapiens) (UniProt P25025); test: Displacement of [125I]IL-8 from CXCR2 receptor (unknown origin) at 10 uM relative to control; method in brief: as §1
[20] = molecular target: Muscarinic acetylcholine receptor M1 (Homo sapiens) (UniProt P11229); test: Displacement of [3H]pirenzepine from human muscarinic M1 receptor at 10 uM relative to control; method in brief: as §3
[21] = molecular target: 5-hydroxytryptamine receptor 3A (Homo sapiens) (UniProt P46098); test: Inhibition of human 5HT3 at 10 uM by […] binding assay relative to control; method in brief: as §3
Salmonella typhimurium [22] = test: Mutagenic activity in Salmonella typhimurium TA98 assessed as number of reversion mutation at 30 ug/plate; assay type: toxicity, organism-based; conditions: salmonella enterica subsp. enterica serovar typhimurium; method in brief: as §4
[23] = Drug uptake in Sprague-Dawley rat plasma at 0.5 mg/kg iv after 0.50 hrs; assay type: ADME, organism-based; design: dose 0.5 mg/kg, route intravenous; method in brief: as §2
Salmonella typhimurium [24] = test: Mutagenic activity in Salmonella typhimurium TA98 assessed as number of reversion mutation at 5000 ug/plate; assay type: toxicity, organism-based; conditions: salmonella enterica subsp. enterica serovar typhimurium; method in brief: as §4
[25] = Acute toxicity in KM mouse assessed as survival at 600 mg/kg, po up to 14 days (reference value: 100%); assay type: organism-based; design: dose 600 mg/kg, route oral; conditions: in vivo
[26] = Drug uptake in Sprague-Dawley rat brain at 0.5 mg/kg ip after 0.25 hrs
[27] = Clearance in Sprague-Dawley rat at 0.5 mg/kg, iv; conditions: in vivo
[28] = Ratio of drug level in Sprague-Dawley rat brain to plasma at 0.5 mg/kg iv after 0.08 hrs; assay type: ADME, organism-based; design: dose 0.5 mg/kg, route intravenous; conditions: read-out: BPR
Rattus norvegicus [29] = test: Antidepressant activity in po dosed rat assessed as reduction in immobility time by forced swimming test; assay type: functional, organism-based
Method in brief: (§5)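 Male rats dosed orally at 5, 10 or 20 mg/kg alongside vehicle and venlafaxine 30 mg/kg PO groups. 1 h post-dose, each rat placed in a glass cylinder (40 cm × 18 cm) holding 15 cm of 25 ± 1 °C water. Immobility time recorded over a 6 min trial; significant main effects followed by post hoc Fisher's test.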

Rattus norvegicus [30] = test: Antidepressant activity in rat assessed as reduction in immobility time at 20 mg/kg, po by forced swimming test relative to control; assay type: functional; method in brief: as §5
[31] = molecular target: Adenosine receptor A1 (Homo sapiens) (UniProt P30542); test: Displacement of [3H]-DPCPX from human adenosine A1 receptor at 10 uM relative to control; method in brief: as §1
[32] = Ratio of drug level in Sprague-Dawley rat brain to plasma at 0.5 mg/kg iv after 0.50 hrs; assay type: ADME, organism-based; design: dose 0.5 mg/kg, route intravenous; conditions: read-out: BPR
[33] = Tmax in Sprague-Dawley rat at 2 mg/kg, po; assay type: ADME, organism-based; design: dose 2 mg/kg, route oral; conditions: in vivo
Rattus norvegicus [34] = test: Antidepressant activity in rat assessed as reduction in immobility time at 5 mg/kg, po by forced swimming test relative to control; assay type: functional; method in brief: as §5
[35] = molecular target: Sodium-dependent noradrenaline transporter (Homo sapiens, UniProt P23975); conditions: 10 uM

5-hydroxytryptamine receptor 2B (Homo sapiens), sequence (P41595 whole entry): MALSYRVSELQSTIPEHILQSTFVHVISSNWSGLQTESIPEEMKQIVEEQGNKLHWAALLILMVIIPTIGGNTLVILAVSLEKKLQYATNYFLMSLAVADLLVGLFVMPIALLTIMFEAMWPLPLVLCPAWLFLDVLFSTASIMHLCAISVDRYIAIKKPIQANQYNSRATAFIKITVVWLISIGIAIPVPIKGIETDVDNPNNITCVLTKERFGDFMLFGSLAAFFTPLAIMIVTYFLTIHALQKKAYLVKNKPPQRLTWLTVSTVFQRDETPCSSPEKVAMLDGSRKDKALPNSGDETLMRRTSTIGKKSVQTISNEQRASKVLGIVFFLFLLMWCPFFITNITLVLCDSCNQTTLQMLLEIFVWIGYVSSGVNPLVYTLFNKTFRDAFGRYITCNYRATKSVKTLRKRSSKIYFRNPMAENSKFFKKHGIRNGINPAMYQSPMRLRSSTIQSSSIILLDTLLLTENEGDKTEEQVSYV
Adenosine receptor A1 (Homo sapiens), sequence (P30542 whole entry): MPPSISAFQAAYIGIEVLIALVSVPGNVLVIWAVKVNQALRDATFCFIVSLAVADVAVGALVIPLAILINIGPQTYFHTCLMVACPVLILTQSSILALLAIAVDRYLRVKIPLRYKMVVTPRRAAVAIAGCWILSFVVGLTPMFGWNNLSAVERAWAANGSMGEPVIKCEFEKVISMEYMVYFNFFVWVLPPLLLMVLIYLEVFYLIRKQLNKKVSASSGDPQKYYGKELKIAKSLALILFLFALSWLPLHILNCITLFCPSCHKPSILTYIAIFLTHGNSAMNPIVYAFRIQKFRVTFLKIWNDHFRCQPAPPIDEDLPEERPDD
5-hydroxytryptamine receptor 1B (Homo sapiens), sequence (P28222 whole entry): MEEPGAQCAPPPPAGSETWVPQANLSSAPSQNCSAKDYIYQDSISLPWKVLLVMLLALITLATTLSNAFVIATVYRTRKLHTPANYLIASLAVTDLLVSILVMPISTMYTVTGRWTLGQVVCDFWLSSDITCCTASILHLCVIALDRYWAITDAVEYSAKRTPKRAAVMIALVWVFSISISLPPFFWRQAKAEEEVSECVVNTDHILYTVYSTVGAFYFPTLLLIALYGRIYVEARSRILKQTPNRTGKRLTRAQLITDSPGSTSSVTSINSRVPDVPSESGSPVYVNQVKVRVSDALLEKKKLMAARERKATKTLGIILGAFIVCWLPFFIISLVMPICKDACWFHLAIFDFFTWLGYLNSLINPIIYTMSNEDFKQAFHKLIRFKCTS
D(1A) dopamine receptor (Homo sapiens), sequence (P21728 whole entry): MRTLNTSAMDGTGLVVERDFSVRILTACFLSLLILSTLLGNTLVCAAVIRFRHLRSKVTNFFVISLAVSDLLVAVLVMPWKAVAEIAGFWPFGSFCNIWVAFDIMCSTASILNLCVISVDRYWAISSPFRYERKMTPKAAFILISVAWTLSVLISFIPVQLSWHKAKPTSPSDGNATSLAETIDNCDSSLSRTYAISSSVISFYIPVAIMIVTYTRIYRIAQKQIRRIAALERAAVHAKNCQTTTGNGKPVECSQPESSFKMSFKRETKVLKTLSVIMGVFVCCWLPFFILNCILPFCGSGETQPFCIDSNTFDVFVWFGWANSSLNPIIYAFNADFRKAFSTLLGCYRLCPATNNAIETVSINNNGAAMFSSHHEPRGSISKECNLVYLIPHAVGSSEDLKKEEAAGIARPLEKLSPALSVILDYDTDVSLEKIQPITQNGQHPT
Muscarinic acetylcholine receptor M2 (Homo sapiens), sequence (P08172 whole entry): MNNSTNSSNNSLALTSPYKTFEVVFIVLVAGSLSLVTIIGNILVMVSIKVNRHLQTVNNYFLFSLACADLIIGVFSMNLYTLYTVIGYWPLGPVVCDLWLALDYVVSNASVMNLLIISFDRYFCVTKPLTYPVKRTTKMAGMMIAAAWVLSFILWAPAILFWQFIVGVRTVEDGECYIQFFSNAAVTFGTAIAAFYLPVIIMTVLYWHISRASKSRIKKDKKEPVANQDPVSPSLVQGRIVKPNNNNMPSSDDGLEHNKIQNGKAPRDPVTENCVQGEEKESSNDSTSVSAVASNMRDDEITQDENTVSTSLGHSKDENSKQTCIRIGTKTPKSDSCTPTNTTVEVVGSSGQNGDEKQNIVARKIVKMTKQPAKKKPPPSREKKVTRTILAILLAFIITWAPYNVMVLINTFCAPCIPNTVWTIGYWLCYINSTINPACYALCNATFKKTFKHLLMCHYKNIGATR
5-hydroxytryptamine receptor 3A (Homo sapiens), sequence (P46098 whole entry): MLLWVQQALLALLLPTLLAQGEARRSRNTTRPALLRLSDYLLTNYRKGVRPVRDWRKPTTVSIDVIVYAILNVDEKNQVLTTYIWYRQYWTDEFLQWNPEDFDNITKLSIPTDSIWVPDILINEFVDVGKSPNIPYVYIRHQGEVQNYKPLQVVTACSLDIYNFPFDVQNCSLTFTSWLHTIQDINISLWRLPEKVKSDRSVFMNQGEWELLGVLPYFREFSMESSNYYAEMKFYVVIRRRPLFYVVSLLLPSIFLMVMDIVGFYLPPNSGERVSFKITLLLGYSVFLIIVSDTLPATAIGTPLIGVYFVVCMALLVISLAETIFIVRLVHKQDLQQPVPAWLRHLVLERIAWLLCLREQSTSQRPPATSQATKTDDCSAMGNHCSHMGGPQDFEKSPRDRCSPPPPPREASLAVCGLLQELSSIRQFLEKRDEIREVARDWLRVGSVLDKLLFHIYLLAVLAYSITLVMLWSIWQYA
Muscarinic acetylcholine receptor M1 (Homo sapiens), sequence (P11229 whole entry): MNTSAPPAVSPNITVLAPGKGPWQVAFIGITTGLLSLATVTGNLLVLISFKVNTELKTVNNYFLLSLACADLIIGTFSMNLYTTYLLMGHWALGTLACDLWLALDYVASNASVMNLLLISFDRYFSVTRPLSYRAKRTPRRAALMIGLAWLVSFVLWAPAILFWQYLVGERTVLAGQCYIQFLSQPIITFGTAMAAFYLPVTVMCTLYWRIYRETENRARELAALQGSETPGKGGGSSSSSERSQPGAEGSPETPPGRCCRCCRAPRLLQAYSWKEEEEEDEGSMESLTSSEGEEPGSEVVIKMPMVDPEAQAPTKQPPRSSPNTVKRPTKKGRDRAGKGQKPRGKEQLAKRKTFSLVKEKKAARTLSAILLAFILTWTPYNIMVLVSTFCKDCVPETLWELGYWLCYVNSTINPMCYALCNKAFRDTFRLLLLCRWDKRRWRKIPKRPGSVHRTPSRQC
Cholecystokinin receptor type A (Homo sapiens), sequence (P32238 whole entry): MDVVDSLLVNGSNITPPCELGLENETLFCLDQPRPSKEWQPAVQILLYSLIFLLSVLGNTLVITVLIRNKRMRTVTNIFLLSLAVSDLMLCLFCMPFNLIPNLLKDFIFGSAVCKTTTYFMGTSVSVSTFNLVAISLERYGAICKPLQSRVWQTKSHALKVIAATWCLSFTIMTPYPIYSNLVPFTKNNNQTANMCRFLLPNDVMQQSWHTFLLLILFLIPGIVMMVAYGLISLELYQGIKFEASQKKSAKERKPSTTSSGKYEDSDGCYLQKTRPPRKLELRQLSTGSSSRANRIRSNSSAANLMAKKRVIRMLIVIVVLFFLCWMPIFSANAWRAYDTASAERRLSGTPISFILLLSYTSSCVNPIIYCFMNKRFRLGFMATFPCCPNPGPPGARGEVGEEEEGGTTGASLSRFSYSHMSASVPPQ
Sodium-dependent dopamine transporter, sequence (Q01959 whole entry): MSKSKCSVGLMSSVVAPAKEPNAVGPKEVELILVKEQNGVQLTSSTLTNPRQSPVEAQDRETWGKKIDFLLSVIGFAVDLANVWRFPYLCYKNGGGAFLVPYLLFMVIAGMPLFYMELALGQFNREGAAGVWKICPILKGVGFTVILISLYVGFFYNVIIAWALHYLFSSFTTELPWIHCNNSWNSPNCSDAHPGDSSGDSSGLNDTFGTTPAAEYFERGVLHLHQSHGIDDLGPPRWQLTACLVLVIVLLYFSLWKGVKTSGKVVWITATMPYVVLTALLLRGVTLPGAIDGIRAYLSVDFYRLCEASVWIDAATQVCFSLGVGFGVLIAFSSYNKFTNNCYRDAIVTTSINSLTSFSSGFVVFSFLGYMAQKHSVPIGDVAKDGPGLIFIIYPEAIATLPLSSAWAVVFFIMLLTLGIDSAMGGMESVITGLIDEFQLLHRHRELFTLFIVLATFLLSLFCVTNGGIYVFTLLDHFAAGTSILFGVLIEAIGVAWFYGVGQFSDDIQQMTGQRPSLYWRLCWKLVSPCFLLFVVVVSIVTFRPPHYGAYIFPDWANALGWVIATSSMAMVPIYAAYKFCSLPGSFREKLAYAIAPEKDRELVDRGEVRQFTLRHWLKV
Prostaglandin E2 receptor EP4 subtype (Homo sapiens), sequence (P35408 whole entry): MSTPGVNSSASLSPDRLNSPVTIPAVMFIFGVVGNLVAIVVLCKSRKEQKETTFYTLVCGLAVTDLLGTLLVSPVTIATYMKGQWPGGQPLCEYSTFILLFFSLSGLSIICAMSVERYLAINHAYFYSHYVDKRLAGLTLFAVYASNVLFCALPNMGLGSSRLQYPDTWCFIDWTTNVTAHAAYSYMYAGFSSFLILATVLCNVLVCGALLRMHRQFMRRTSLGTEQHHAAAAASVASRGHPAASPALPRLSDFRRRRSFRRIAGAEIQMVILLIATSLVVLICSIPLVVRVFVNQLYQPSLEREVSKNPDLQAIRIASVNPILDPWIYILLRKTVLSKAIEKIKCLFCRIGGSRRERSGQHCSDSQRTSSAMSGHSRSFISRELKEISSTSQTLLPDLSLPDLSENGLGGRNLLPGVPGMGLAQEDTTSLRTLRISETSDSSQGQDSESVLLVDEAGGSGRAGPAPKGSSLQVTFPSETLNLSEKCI
C-X-C chemokine receptor type 2 (Homo sapiens), sequence (P25025 whole entry): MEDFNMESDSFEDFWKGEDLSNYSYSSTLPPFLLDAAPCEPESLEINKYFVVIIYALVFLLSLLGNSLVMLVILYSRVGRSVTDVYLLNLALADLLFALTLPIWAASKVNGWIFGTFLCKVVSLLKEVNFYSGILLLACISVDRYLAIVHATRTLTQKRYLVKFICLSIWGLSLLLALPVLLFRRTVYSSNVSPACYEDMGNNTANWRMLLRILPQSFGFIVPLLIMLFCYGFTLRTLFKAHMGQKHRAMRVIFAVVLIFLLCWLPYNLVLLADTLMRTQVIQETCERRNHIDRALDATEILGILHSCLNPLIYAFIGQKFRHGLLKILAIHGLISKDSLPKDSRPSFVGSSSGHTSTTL

Compound: CN(C)CCC(c1ccc(Cl)c(Cl)c1)N1CCOCC1 (stereo unspecified)
- inhibition [1]: -1.2%
- inhibition [2]: 93.6%
- concentration at 0.5 h [3]: 549 ng/mL
- inhibition [4]: 17.7%
- inhibition [5]: -7.1%
- inhibition [6]: 0.7%
- concentration at 4 h [7]: 3.7 ng/mL
- MRT [8]: 3.05 h
- inhibition [9]: 2.2%
- Kp at 2 h [10]: 16.4
- inhibition [11]: 3.2%
- inhibition [12]: 1.4%
- inhibition [13]: 19.2%
- survival at 336 h [14]: 60%
- inhibition [15]: 11.2%
- survival at 336 h [16]: 100%
- inhibition (Homo sapiens): -2.3%
- Activity (Salmonella typhimurium [17]): 87
- inhibition [18]: 1%
- inhibition [19]: 9.3%
- inhibition [20]: 45.6%
- inhibition [21]: -5.2%
- Activity (Salmonella typhimurium [22]): 36
- concentration at 0.5 h [23]: 44.5 ng/mL
- Activity (Salmonella typhimurium [24]): 12
- survival at 336 h [25]: 80%
- concentration at 0.25 h [26]: 925 ng/mL
- clearance [27]: 100 mL/min/kg
- Kp at 0.08 h [28]: 23.1
- inhibition (Rattus norvegicus [29]): Dose-dependent effect
- inhibition in vivo at 20 mg/kg (Rattus norvegicus [30]): 66%
- inhibition [31]: 8.7%
- Kp at 0.5 h [32]: 12.3
- Tmax [33]: 30 min
- inhibition in vivo at 5 mg/kg (Rattus norvegicus [34]): 31%
- inhibition [35]: 96.7%
